Results from ChEMBL document CHEMBL4346727, “Synthesis and pharmacological evaluation of novel N-Mannich bases derived from 5,5-diphenyl and 5,5-di(propan-2-yl)imidazolidine-2,4-dione core” (Bioorg Med Chem Lett, 2019).
Calls of active or inactive are those of the source. Unless noted, no cut-off for these calls is given here.

Experiments:
[1] = Neurotoxicity in ip dosed CD1 mouse and measured after 0.5 hrs by rotarod test; type: toxicity, organism-based; details: in vivo
Method in brief: (§1)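 Mice dosed intraperitoneally at 30, 100 and 300 mg/kg, then tested on the rotarod at 0.5 h and 4 h. The value recorded is the minimum dose at which neurotoxicity appeared. A dash means no neurotoxicity at the top dose of 300 mg/kg.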

Mus musculus [2] = experiment: Anticonvulsant activity in ip dosed CD1 mouse assessed as protection against subcutaneous pentylenetetrazole-induced seizures and measured after 4 hrs; type: functional; details: CD1, 4 h, read-out: MED
Method in brief: (§2)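 Mice were screened after intraperitoneal doses of 30, 100 and 300 mg/kg in the maximal electroshock and subcutaneous pentylenetetrazole tests, examined at 0.5 and 4 h. The value recorded is the minimum dose showing activity. No activity up to 300 mg/kg is scored as absent.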

[3] = Neurotoxicity in ip dosed CD1 mouse and measured after 4 hrs by rotarod test; type: toxicity, organism-based; details: in vivo; method in brief: as §1
Mus musculus [4] = experiment: Anticonvulsant activity in ip dosed CD1 mouse assessed as protection against 50 mA current-induced seizure and measured after 4 hrs by maximal electroshock seizure test; type: functional; details: read-out: MED; method in brief: as §2
Mus musculus [5] = experiment: Anticonvulsant activity in CD1 mouse assessed as protection against subcutaneous pentylenetetrazole-induced seizures at 300 mg/kg, ip and measured after 0.5 hrs; type: functional, organism-based; method in brief: as §2
Mus musculus [6] = experiment: Anticonvulsant activity in ip dosed CD1 mouse assessed as protection against 50 mA current-induced seizure and measured after 0.5 hrs by maximal electroshock seizure test; type: functional; details: read-out: MED; method in brief: as §2
[7] = Neurotoxicity in CD1 mouse at 300 mg/kg, ip and measured after 0.5 hrs by rotarod test; type: toxicity, organism-based; details: in vivo; method in brief: as §1
[8] = Neurotoxicity in CD1 mouse at 100 mg/kg, ip measured after 1 hr by rotarod test; details: in vivo
Mus musculus [9] = experiment: Anticonvulsant activity in CD1 mouse assessed as protection against 32 mA current-induced seizure at 100 mg/kg, ip measured after 15 mins by 6 Hz psychomotor seizure test
[10] = Neurotoxicity in Sprague-Dawley rat at 30 mg/kg, po measured after 30 mins by rotarod test; type: toxicity, organism-based; details: in vivo, 0.5 h
Method in brief: (§3)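 Rats given one oral dose of 30 mg/kg and tested on the rotarod at 0.25, 0.5, 1, 2, 4 and 6 h.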

[11] = Neurotoxicity in Sprague-Dawley rat at 30 mg/kg, po measured after 2 hr by rotarod test; type: toxicity, organism-based; details: in vivo; method in brief: as §3
[12] = Neurotoxicity in Sprague-Dawley rat at 30 mg/kg, po measured after 1 hr by rotarod test; type: toxicity, organism-based; details: in vivo; method in brief: as §3
Mus musculus [13] = experiment: Anticonvulsant activity in CD1 mouse assessed as protection against 50 mA current-induced seizure at 300 mg/kg, ip and measured after 0.5 hrs by maximal electroshock seizure test; type: functional, organism-based; method in brief: as §2
Rattus norvegicus [14] = experiment: Anticonvulsant activity in Sprague-Dawley rat assessed as protection against 150 mA current-induced seizure at 30 mg/kg, po measured after 15 mins by maximal electroshock seizure test; type: functional, organism-based
Method in brief: (§4)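 Rats received 30 mg/kg orally and were given maximal electroshock at 0.25, 0.5, 1, 2, 4 and 6 h. Read-out is the number of rats protected out of four.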

[15] = Neurotoxicity in Sprague-Dawley rat at 30 mg/kg, po measured after 15 mins by rotarod test; type: toxicity, organism-based; details: in vivo, 0.25 h; method in brief: as §3
[16] = Neurotoxicity in CD1 mouse at 100 mg/kg, ip measured after 15 mins by rotarod test; details: in vivo, 0.25 h
[17] = Neurotoxicity in CD1 mouse at 100 mg/kg, ip measured after 2 hrs by rotarod test; details: in vivo
[18] = Neurotoxicity in CD1 mouse at 100 mg/kg, ip measured after 4 hrs by rotarod test; details: in vivo
[19] = Neurotoxicity in CD1 mouse at 100 mg/kg, ip measured after 30 mins by rotarod test; details: in vivo, 0.5 h
[20] = Neurotoxicity in Sprague-Dawley rat at 30 mg/kg, po measured after 4 hr by rotarod test; type: toxicity, organism-based; details: in vivo; method in brief: as §3
[21] = Neurotoxicity in CD1 mouse at 300 mg/kg, ip and measured after 4 hrs hrs by rotarod test; type: toxicity, organism-based; details: in vivo; method in brief: as §1
Mus musculus [22] = experiment: Anticonvulsant activity in CD1 mouse assessed as protection against subcutaneous pentylenetetrazole-induced seizures at 300 mg/kg, ip and measured after 4 hrs; type: functional, organism-based; method in brief: as §2
Rattus norvegicus [23] = experiment: Anticonvulsant activity in Sprague-Dawley rat assessed as protection against 150 mA current-induced seizure at 30 mg/kg, po measured after 4 hrs by maximal electroshock seizure test; type: functional, organism-based; method in brief: as §4
Rattus norvegicus [24] = experiment: Anticonvulsant activity in Sprague-Dawley rat assessed as protection against 150 mA current-induced seizure at 30 mg/kg, po measured after 2 hrs by maximal electroshock seizure test; type: functional, organism-based; method in brief: as §4
Mus musculus [25] = experiment: Anticonvulsant activity in CD1 mouse assessed as protection against 32 mA current-induced seizure at 100 mg/kg, ip measured after 30 mins by 6 Hz psychomotor seizure test
Mus musculus [26] = experiment: Anticonvulsant activity in CD1 mouse assessed as protection against 32 mA current-induced seizure at 100 mg/kg, ip measured after 2 hrs by 6 Hz psychomotor seizure test
Rattus norvegicus [27] = experiment: Anticonvulsant activity in Sprague-Dawley rat assessed as protection against 150 mA current-induced seizure at 30 mg/kg, po measured after 1 hr by maximal electroshock seizure test; type: functional, organism-based; method in brief: as §4

| SMILES | minimal effective dose (Mus musculus [4]) | MED (Mus musculus [5]) | minimal effective dose (Mus musculus [6]) | Activity [7] | Activity [8] | Activity (Mus musculus [9]) | Activity [10] | Activity [11] | Activity [12] | Activity (Rattus norvegicus [14]) | Activity [15] | Activity [16] | Activity [17] | Activity [18] | Activity [19] | Activity [20] | Activity [21] | Activity (Mus musculus [22]) | also measured |
| --- | --- | --- | --- | --- | --- | --- | --- | --- | --- | --- | --- | --- | --- | --- | --- | --- | --- | --- | --- |
| CC(C)C1(C(C)C)NC(=O)N(CN2CCN(c3ccccc3F)CC2)C1=O | 100 mg/kg | inactive | 100 mg/kg | – | – | – | – | – | – | – | – | – | – | – | – | – | – | – | minimal neurotoxic dose [1]: 300 mg/kg; minimal effective dose (Mus musculus [2]): 100 mg/kg; MTC [3]: 300 mg/kg |
| CC(C)C1(C(C)C)NC(=O)N(CN2CCN(c3cccc(C(F)(F)F)c3)CC2)C1=O | 100 mg/kg | inactive | – | Non-Toxic | Non-Toxic | inactive | Non-Toxic | Non-Toxic | Non-Toxic | inactive | Non-Toxic | Non-Toxic | Non-Toxic | Non-Toxic | Non-Toxic | Non-Toxic | Non-Toxic | inactive | Activity (Mus musculus [13]): inactive |
| O=C1NC(c2ccccc2)(c2ccccc2)C(=O)N1CN1CCN(c2cccc(C(F)(F)F)c2)CC1 | 100 mg/kg | inactive | 300 mg/kg | Non-Toxic | Non-Toxic | inactive | Non-Toxic | Non-Toxic | Non-Toxic | inactive | Non-Toxic | Non-Toxic | Non-Toxic | Non-Toxic | Non-Toxic | Non-Toxic | Non-Toxic | inactive | Activity (Rattus norvegicus [23]): Active; Activity (Rattus norvegicus [24]): Active; Activity (Mus musculus [25]): inactive; Activity (Mus musculus [26]): Active; Activity (Rattus norvegicus [27]): Active |
